ChEMBL document CHEMBL1131297, “N-(2-Benzoylphenyl)-L-tyrosine PPARgamma agonists. 3. Structure-activity relationship and optimization of the N-aryl substituent” (J Med Chem, 1998)
pEC50, pKi: −log10 of the molar value. Values after ≈ are worked out from the molar mass of the structure shown.

Key:
[1] = biological target: T1, Peroxisome proliferator-activated receptor gamma (Homo sapiens, UniProt P37231); assay: Binding affinity against peroxisome proliferator activated receptor gamma (PPAR-gamma)
T1 sequence (P37231 whole entry): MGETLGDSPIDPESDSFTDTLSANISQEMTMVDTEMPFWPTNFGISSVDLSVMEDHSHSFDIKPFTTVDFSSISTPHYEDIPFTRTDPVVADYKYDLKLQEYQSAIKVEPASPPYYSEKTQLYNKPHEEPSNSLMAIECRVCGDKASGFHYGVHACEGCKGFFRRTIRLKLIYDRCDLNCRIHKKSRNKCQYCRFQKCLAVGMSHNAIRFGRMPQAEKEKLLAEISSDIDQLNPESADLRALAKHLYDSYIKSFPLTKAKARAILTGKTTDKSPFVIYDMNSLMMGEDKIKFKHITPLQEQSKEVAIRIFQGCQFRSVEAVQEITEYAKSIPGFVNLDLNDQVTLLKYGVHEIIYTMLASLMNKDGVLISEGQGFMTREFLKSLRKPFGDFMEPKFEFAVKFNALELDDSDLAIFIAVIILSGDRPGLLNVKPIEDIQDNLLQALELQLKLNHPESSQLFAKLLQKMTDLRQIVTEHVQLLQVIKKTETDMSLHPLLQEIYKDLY

[2] = biological target: T1, Peroxisome proliferator-activated receptor gamma; assay: in vitro agonist activity against peroxisome proliferator activated receptor-gamma (PPAR-gamma), using alkaline phosphatase activity transactivator assay; assay type: functional
[3] = Solubility in phosphate buffer at pH 7.4.; assay type: physicochemical
Outline: (§1)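 Solubility in 0.06 M phosphate buffer, pH 7.4, in temperature-controlled shaking water baths. Samples were drawn, passed through a 0.22-µm filter, diluted in water/acetonitrile (60:40), and quantified by HPLC on a phenyl reverse-phase column. Reported in mg/mL.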

[4] = Solubility in simulated gastric fluid.; assay type: physicochemical; conditions: read-out: S
Outline: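 Solubility in simulated gastric fluid, pH 1.2, in temperature-controlled shaking water baths. Samples were drawn, passed through a 0.22-µm filter, diluted in water/acetonitrile (60:40), and quantified by HPLC on a phenyl reverse-phase column.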

[5] = biological target: T1, Peroxisome proliferator-activated receptor gamma; assay: The compound was tested in vitro for inhibiting the 50% binding of Peroxisome proliferator activated receptor gamma
Outline: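 Radioligand competition binding to the human PPARγ ligand-binding domain. IC50 is the concentration inhibiting 50% of specific radioligand binding. Apparent Ki = IC50/(1 + [L]/Kd), where [L] is the radioligand concentration and Kd its dissociation constant. Reported as pKi (−log Ki).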

[6] = biological target: T1, Peroxisome proliferator-activated receptor gamma; assay: The compound was tested functionally in vitro for inducing 50% of the maximum alkaline phosphatase activity (Transactivation) against Peroxisome proliferator activated receptor gamma; assay type: functional
[7] = Solubility in pH 7.4 Phosphate buffer; assay type: physicochemical; outline: as §1
Rattus norvegicus [8] = assay: Compound was tested in vivo for Antihyperglycemic activity in diabetic rats, activity is expressed as percent reduction of plasma glucose; assay type: functional
Outline: (§2)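 Nine-week-old male Zucker diabetic fatty rats, n = 8/group, baseline-matched for plasma glucose. The highest test dose was given twice daily by oral gavage for 17 days. Tail-vein blood was drawn on days 0, 3, 7 and 17 for plasma glucose, insulin, triglycerides and NEFAs. The value is mean ± SEM percent reduction versus vehicle controls on day 17.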

Rattus norvegicus [9] = organism: Rattus norvegicus; assay: Compound was tested for Antihyperlipidemic activity, activity is expressed as percent reduction of Triglycerides; assay type: functional; outline: as §2
Rattus norvegicus [10] = assay: Compound was tested in vivo for Antihyperglycemic activity in diabetic rats, activity is expressed as percent reduction of HbA-1c; assay type: functional
Outline: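 Male ZDF rats, nine weeks old, 8 per group, were matched at baseline on plasma glucose. They were dosed orally by gavage twice daily for 17 days at the maximum test dose. Glycosylated hemoglobin was measured on day 17. Data are mean ± SEM percent reduction relative to the vehicle control group.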

Rattus norvegicus [11] = organism: Rattus norvegicus; assay: Compound was tested for Antihyperlipidemic activity, activity is expressed as percent reduction of NEFAs; assay type: functional; outline: as §2

COc1cccc(C(=O)c2ccccc2NC(Cc2ccc(OCCN(C)c3nc4ccccc4o3)cc2)C(=O)O)c1 (configuration not stated)
pKi [1]: 8.64
pEC50 [2]: 6.93

Cc1oc(-c2ccccc2)nc1CCOc1ccc(CC(Nc2ccccc2C(=O)c2cccc(CN(C)C)c2)C(=O)O)cc1 (configuration not stated)
solubility [3]: 9 µg/mL (≈ 14.9 µM)
solubility [4]: 9 µg/mL (≈ 14.9 µM)
pEC50 [2]: 6.38

CN(CCOc1ccc(CC(Nc2ccccc2C(=O)c2cccc(C(F)(F)F)c2)C(=O)O)cc1)c1nc2ccccc2o1 (configuration not stated)
pKi [1]: 8.58
pEC50 [2]: 7.93

CN(CCOc1ccc(CC(Nc2ccccc2C(=O)c2cccc3ccccc23)C(=O)O)cc1)c1nc2ccccc2o1 (configuration not stated)
pKi [5]: 8.49
pEC50 [6]: 7.07

Cc1oc(-c2ccccc2)nc1CCOc1ccc(CC(Nc2ccccc2C(=O)c2ccc(C(=O)O)cc2)C(=O)O)cc1 (configuration not stated)
pKi [1]: 6.19
pEC50 [2]: 5.12

Cc1oc(-c2ccccc2)nc1CCOc1ccc(CC(Nc2ccccc2C(=O)c2cccc(N)c2)C(=O)O)cc1 (configuration not stated)
pKi [1]: 8.49
solubility [3]: 525 µg/mL (≈ 935 µM)
solubility [4]: 3 µg/mL (≈ 5.34 µM)
pEC50 [2]: 8.05

Cc1oc(-c2ccccc2)nc1CCOc1ccc(CC(Nc2ccccc2C(=O)c2ccc(CN(C)C)cc2)C(=O)O)cc1 (configuration not stated)
pKi [1]: 7.81
pEC50 [2]: 6.39

CCCOC(=O)c1ccccc1NC(Cc1ccc(OCCc2nc(-c3ccccc3)oc2C)cc1)C(=O)O (configuration not stated)
pKi [1]: 8.62
pEC50 [2]: 9.52

Cc1oc(-c2ccccc2)nc1CCOc1ccc(C[C@H](Nc2ccccc2C(=O)c2ccccc2)C(=O)O)cc1 [FARGLITAZAR]
solubility [4]: < 1 µg/mL
solubility [7]: < 1 µg/mL

Cc1oc(-c2ccccc2)nc1CCOc1ccc(C[C@H](Nc2ccccc2C(=O)C2CCCCC2)C(=O)O)cc1
pEC50 [2]: 9.55

Cc1ccc(NC(Cc2ccc(OCCN(C)c3nc4ccccc4o3)cc2)C(=O)O)c(C(=O)c2ccccc2)c1 (configuration not stated)
pKi [1]: 7.87
pEC50 [2]: 6.64

CN(CCOc1ccc(CC(Nc2ccc(Cl)cc2C(=O)c2ccccc2)C(=O)O)cc1)c1nc2ccccc2o1 (configuration not stated)
pKi [1]: 8.06
pEC50 [2]: 7.05

CN(CCOc1ccc(CC(Nc2ccncc2C(=O)c2ccccc2)C(=O)O)cc1)c1nc2ccccc2o1 (configuration not stated)
pKi [1]: 6.81
pEC50 [2]: 5.03

Cc1oc(-c2ccccc2)nc1CCOc1ccc(CC(Nc2ccccc2C(=O)N(C)C)C(=O)O)cc1 (configuration not stated)
pKi [1]: 6.60
pEC50 [2]: 6.25

CN(CCOc1ccc(CC(Nc2ccccc2C(=O)c2cccs2)C(=O)O)cc1)c1nc2ccccc2o1 (configuration not stated)
pKi [1]: 8.56
pEC50 [2]: 7.34

Cc1oc(-c2ccccc2)nc1CCOc1ccc(C[C@@H](Nc2ccccc2C(=O)C2CCCCC2)C(=O)O)cc1
pKi [1]: 6.72
solubility [3]: 52 µg/mL (≈ 94.1 µM)
solubility [4]: 2 µg/mL (≈ 3.62 µM)
pEC50 [2]: 7.82

Cc1oc(-c2ccccc2)nc1CCOc1ccc(CC(Nc2ccccc2C(=O)O)C(=O)O)cc1 (configuration not stated)
pKi [1]: < 5.50
pEC50 [2]: 5.31

Cc1oc(-c2ccccc2)nc1CCOc1ccc(CC(Nc2ccccc2C(=O)c2ccncc2)C(=O)O)cc1 (configuration not stated)
solubility [3]: 1150 µg/mL (≈ 2100 µM)
solubility [4]: 87 µg/mL (≈ 159 µM)
pEC50 [2]: 9.04

CN(CCOc1ccc(CC(Nc2ccsc2C(=O)c2ccccc2)C(=O)O)cc1)c1nc2ccccc2o1 (configuration not stated)
pKi [1]: 8.01
pEC50 [2]: 7.92

CN(CCOc1ccc(CC(Nc2ccccc2C(=O)c2ccc(C(F)(F)F)cc2)C(=O)O)cc1)c1nc2ccccc2o1 (configuration not stated)
pKi [1]: 8.29
pEC50 [2]: 7.62

CN(CCOc1ccc(C[C@H](Nc2ccccc2C(=O)C2CCCCC2)C(=O)O)cc1)c1nc2ccccc2o1
pKi [1]: 8.39
pEC50 [2]: 8.54

Cc1oc(-c2ccccc2)nc1CCOc1ccc(CC(Nc2ccccc2C(=O)c2ccc(CO)cc2)C(=O)O)cc1 (configuration not stated)
pKi [1]: 8.38
solubility [3]: 75 µg/mL (≈ 130 µM)
solubility [4]: 22 µg/mL (≈ 38.2 µM)
pEC50 [2]: 7.76

COC(=O)c1ccccc1N[C@@H](Cc1ccc(OCCc2nc(-c3ccccc3)oc2C)cc1)C(=O)O [GW7845]
Reduction (Rattus norvegicus [8]): 67%
Reduction (Rattus norvegicus [9]): 82%
Reduction (Rattus norvegicus [10]): 40%
solubility [3]: 300 µg/mL (≈ 599 µM)
solubility [4]: < 2 µg/mL
Reduction (Rattus norvegicus [11]): 87%

Cc1ccccc1C(=O)c1ccccc1NC(Cc1ccc(OCCN(C)c2nc3ccccc3o2)cc1)C(=O)O (configuration not stated)
pEC50 [2]: 8.03

CN(CCOc1ccc(CC(Nc2ccccc2C(=O)c2ccc(-c3ccccc3)cc2)C(=O)O)cc1)c1nc2ccccc2o1 (configuration not stated)
pKi [5]: 7.31
pEC50 [6]: 7.62

Cc1ccc(C(=O)c2ccccc2NC(Cc2ccc(OCCN(C)c3nc4ccccc4o3)cc2)C(=O)O)cc1 (configuration not stated)
pKi [1]: 8.55
pEC50 [2]: 8.07

Cc1oc(-c2ccccc2)nc1CCOc1ccc(CC(Nc2ccccc2C(=O)c2cccnc2)C(=O)O)cc1 (configuration not stated)
pKi [1]: 9.03
solubility [3]: 55 µg/mL (≈ 100 µM)
solubility [4]: 18 µg/mL (≈ 32.9 µM)
pEC50 [2]: 8.83

Cc1oc(-c2ccccc2)nc1CCOc1ccc(CC(Nc2ccccc2C(=O)OC(C)C)C(=O)O)cc1 (configuration not stated)
pKi [1]: 9.01
pEC50 [2]: 9.24

COc1ccccc1C(=O)c1ccccc1NC(Cc1ccc(OCCN(C)c2nc3ccccc3o2)cc1)C(=O)O (configuration not stated)
pEC50 [2]: 7.42

CNC(=O)c1ccccc1NC(Cc1ccc(OCCc2nc(-c3ccccc3)oc2C)cc1)C(=O)O (configuration not stated)
pKi [1]: 7.81
pEC50 [2]: 7.49

CN(CCOc1ccc(CC(Nc2ccccc2C(=O)c2ccc(OCc3ccccc3)cc2)C(=O)O)cc1)c1nc2ccccc2o1 (configuration not stated)
pKi [1]: 7.18
pEC50 [2]: 6.12

Cc1oc(-c2ccccc2)nc1CCOc1ccc(CC(Nc2ccccc2C(=O)c2cccc(CO)c2)C(=O)O)cc1 (configuration not stated)
pKi [1]: 8.47
solubility [3]: 1340 µg/mL (≈ 2320 µM)
pEC50 [2]: 7.61

Cc1cccc(C(=O)c2ccccc2NC(Cc2ccc(OCCN(C)c3nc4ccccc4o3)cc2)C(=O)O)c1 (configuration not stated)
pKi [1]: 8.57
pEC50 [2]: 7.78

CN(CCOc1ccc(C[C@@H](Nc2ccccc2C(=O)C2CCCCC2)C(=O)O)cc1)c1nc2ccccc2o1
pKi [1]: 5.81
pEC50 [2]: < 5.00

CN(CCOc1ccc(CC(Nc2ccccc2C(=O)c2ccccc2)C(=O)O)cc1)c1nc2ccccc2o1 (configuration not stated)
pKi [1]: 8.83

Cc1oc(-c2ccccc2)nc1CCOc1ccc(CC(Nc2ccccc2C(=O)c2cccc(C(=O)O)c2)C(=O)O)cc1 (configuration not stated)
pKi [1]: 6.09
pEC50 [2]: 6.68

Cc1c(C)c2c(c(C)c1O)CCC(C)(COc1ccc(CC3SC(=O)NC3=O)cc1)O2 (configuration not stated) [TROGLITAZONE]
Reduction (Rattus norvegicus [8]): 59%
Reduction (Rattus norvegicus [9]): 85%
Reduction (Rattus norvegicus [10]): 35%
Reduction (Rattus norvegicus [11]): 81%

CN(CCOc1ccc(CC(Nc2ccccc2C(=O)c2ccsc2)C(=O)O)cc1)c1nc2ccccc2o1 (configuration not stated)
pKi [1]: 8.63
pEC50 [2]: 7.20

CN(CCOc1ccc(CC(Nc2sccc2C(=O)c2ccccc2)C(=O)O)cc1)c1nc2ccccc2o1 (configuration not stated)
pKi [1]: 7.63
pEC50 [2]: 7.42

CN(CCOc1ccc(CC(Nc2cscc2C(=O)c2ccccc2)C(=O)O)cc1)c1nc2ccccc2o1 (configuration not stated)
pKi [1]: 8.59
pEC50 [2]: 8.08

CN(CCOc1ccc(CC(Nc2ccccc2C(=O)C2CCCCCC2)C(=O)O)cc1)c1nc2ccccc2o1 (configuration not stated)
pKi [1]: 7.40
pEC50 [2]: 8.11

CSc1nc(NC(Cc2ccc(OCCN(C)c3nc4ccccc4o3)cc2)C(=O)O)c(C(=O)c2ccccc2)s1 (configuration not stated)
pKi [1]: 7.37
pEC50 [2]: 5.39

CN(CCOc1ccc(CC(Nc2ccccc2C(=O)c2cccc(OCc3ccccc3)c2)C(=O)O)cc1)c1nc2ccccc2o1 (configuration not stated)
pKi [5]: 7.27
pEC50 [6]: 6.13

COc1ccc(C(=O)c2ccccc2NC(Cc2ccc(OCCN(C)c3nc4ccccc4o3)cc2)C(=O)O)cc1 (configuration not stated)
pKi [1]: 8.25
pEC50 [2]: 7.49

CCOC(=O)c1ccccc1NC(Cc1ccc(OCCc2nc(-c3ccccc3)oc2C)cc1)C(=O)O (configuration not stated)
pKi [1]: 8.52
pEC50 [2]: 9.04

CN(CCOc1ccc(CC(Nc2ccccc2C(=O)c2ccccc2C(F)(F)F)C(=O)O)cc1)c1nc2ccccc2o1 (configuration not stated)
pKi [1]: 8.57
pEC50 [2]: 7.40

CN(CCOc1ccc(CC(Nc2ccccc2C(=O)C2CCCC2)C(=O)O)cc1)c1nc2ccccc2o1 (configuration not stated)
pKi [1]: 8.19
pEC50 [2]: 7.74
